Two compounds from ChEMBL document CHEMBL4387781, “Optimization of oxadiazole derivatives with a spirocyclic cyclohexane structure as novel GPR119 agonists” (Bioorg Med Chem Lett, 2019) can be followed below.

SMILES strings stand for the structures. Active and inactive are the calls of the source. The rule behind the calls is not given here. Where only a bound is given, the exact number is not on record here.

Chain of Cytochrome P450 2C19 (P33261 whole entry): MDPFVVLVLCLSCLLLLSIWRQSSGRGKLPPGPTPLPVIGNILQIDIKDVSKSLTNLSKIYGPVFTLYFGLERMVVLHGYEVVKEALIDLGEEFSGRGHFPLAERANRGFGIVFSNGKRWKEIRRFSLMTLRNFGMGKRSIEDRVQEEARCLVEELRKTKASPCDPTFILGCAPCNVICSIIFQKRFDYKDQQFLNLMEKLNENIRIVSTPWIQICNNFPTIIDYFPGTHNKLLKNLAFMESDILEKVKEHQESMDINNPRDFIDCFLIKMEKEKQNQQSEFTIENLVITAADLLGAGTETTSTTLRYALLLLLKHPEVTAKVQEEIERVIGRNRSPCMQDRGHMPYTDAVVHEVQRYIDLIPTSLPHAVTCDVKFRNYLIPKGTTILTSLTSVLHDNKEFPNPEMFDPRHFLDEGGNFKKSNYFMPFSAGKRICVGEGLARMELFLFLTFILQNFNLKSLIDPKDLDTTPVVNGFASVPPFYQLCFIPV
Chain of Cytochrome P450 2C9 (P11712 whole entry): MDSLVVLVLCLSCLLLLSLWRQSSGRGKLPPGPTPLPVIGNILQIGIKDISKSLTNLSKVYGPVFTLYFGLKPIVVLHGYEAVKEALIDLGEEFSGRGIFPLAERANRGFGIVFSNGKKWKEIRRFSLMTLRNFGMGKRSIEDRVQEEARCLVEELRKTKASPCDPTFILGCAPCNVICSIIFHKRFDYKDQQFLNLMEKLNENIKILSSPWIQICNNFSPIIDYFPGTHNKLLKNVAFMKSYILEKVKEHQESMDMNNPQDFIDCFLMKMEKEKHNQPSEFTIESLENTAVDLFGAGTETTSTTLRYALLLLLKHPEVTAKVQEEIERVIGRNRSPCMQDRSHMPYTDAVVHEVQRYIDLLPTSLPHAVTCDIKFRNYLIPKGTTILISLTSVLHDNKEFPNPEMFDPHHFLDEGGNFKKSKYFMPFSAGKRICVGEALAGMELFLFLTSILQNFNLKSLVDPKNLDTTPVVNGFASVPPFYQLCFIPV

System in one series: not listed separately
The series is described as follows: Stability in rat liver microsomes assessed as parent compound remaining at 5 uM measured after 1 hr. Format: ADME, Microsome. Particulars: read-out: Stability. Summed up:
(§1)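 Compound at 5 μM incubated 1 hour with human or rat liver microsomes (0.2 mg/mL); percent of parent remaining reported.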
For orientation: Liver microsomes are a subcellular fraction often used to study metabolism.
`C[C@@H](O[C@H]1CC[C@@]2(CC1)CC(F)(F)CCO2)c1nc(-c2cc(F)c(CS(C)(=O)=O)c(F)c2)no1`: the remaining at 1 h, 5 µM was 91%.
In the case of `C[C@@H](O[C@H]1CC[C@]2(CCC(F)(F)CO2)CC1)c1nc(-c2cc(F)c(CS(C)(=O)=O)c(F)c2)no1`, the remaining at 1 h, 5 µM amounted to 98%.

In another series the target is T1, Glucose-dependent insulinotropic receptor (Homo sapiens) (UniProt Q8TDV5).
T1 sequence (whole entry): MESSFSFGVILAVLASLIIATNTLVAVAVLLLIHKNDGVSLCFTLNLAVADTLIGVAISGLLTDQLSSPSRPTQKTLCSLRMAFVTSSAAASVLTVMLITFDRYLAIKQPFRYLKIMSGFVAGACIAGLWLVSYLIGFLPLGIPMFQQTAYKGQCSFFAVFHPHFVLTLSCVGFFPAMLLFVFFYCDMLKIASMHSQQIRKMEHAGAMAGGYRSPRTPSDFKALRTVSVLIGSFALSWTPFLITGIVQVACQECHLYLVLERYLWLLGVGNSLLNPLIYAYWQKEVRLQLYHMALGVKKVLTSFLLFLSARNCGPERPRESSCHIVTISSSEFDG
The series is described as follows: Agonist activity at recombinant human GPR119 expressed in HEK293 cells assessed as increase in intracellular cAMP accumulation measured after 30 mins relative to oleoylethanolamide. Format: functional, cell-based.
Details: not given
(Cyclic AMP is a second messenger, typically raised through Gs and lowered through Gi signalling.)
Consider `C[C@@H](O[C@H]1CC[C@@]2(CC1)CC(F)(F)CCO2)c1nc(-c2cc(F)c(CS(C)(=O)=O)c(F)c2)no1`, for which the %max was found to be 106%.
Consider `C[C@@H](O[C@H]1CC[C@]2(CCC(F)(F)CO2)CC1)c1nc(-c2cc(F)c(CS(C)(=O)=O)c(F)c2)no1`, for which the %max was found to be 112%.

System in a further series: not listed separately
Nature of the series: Volume of distribution at steady state in Sprague-Dawley rat at 1 mg/kg, iv. Format: ADME, organism-based. To be noted: in vivo, read-out: Vdss. The method, boiled down: (§2)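 Sprague-Dawley rats given 1 mg/kg intravenously or 3 mg/kg orally; t1/2β, CL, Vdss and MRT from IV dosing, oral bioavailability from PO dosing.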
Turning to `C[C@@H](O[C@H]1CC[C@]2(CCC(F)(F)CO2)CC1)c1nc(-c2cc(F)c(CS(C)(=O)=O)c(F)c2)no1`, the Vd amounted to 3.5 L/kg.

System in another series: not listed separately
Nature of the series: Stability in human liver microsomes assessed as parent compound remaining at 5 uM measured after 1 hr. Format: ADME, Microsome. Particulars: read-out: Stability. Summed up: as §1
`C[C@@H](O[C@H]1CC[C@@]2(CC1)CC(F)(F)CCO2)c1nc(-c2cc(F)c(CS(C)(=O)=O)c(F)c2)no1`: the remaining at 1 h, 5 µM was 97%.
Same read-out and setting: under `C[C@@H](O[C@H]1CC[C@]2(CCC(F)(F)CO2)CC1)c1nc(-c2cc(F)c(CS(C)(=O)=O)c(F)c2)no1` stands 98%.

System in another series: not listed separately
The series is described as follows: Oral bioavailability in Sprague-Dawley rat at 3 mg/kg. Format: ADME, organism-based. Particulars: in vivo. Summed up:
as §2
By bioavailability is commonly meant dose-corrected exposure relative to a reference, in per cent. Turning to `C[C@@H](O[C@H]1CC[C@]2(CCC(F)(F)CO2)CC1)c1nc(-c2cc(F)c(CS(C)(=O)=O)c(F)c2)no1`, the bioavailability worked out at 43%.

System in the next series: not listed separately
The series is described as follows: Clearance in Sprague-Dawley rat at 1 mg/kg, iv. Format: ADME, organism-based. To be noted: in vivo. Summed up:
as §2
One may read the clearance as the rate of elimination divided by the concentration. Regarding `C[C@@H](O[C@H]1CC[C@]2(CCC(F)(F)CO2)CC1)c1nc(-c2cc(F)c(CS(C)(=O)=O)c(F)c2)no1`, the clearance is 8.33 mL/min/kg.

The target of the next series is T2, Glucose-dependent insulinotropic receptor (Homo sapiens, UniProt Q8TDV5).
T2 sequence (Q8TDV5 whole entry): T1 sequence (whole entry)
The series is described as follows: Agonist activity at recombinant human GPR119 expressed in HEK293 cells assessed as increase in intracellular cAMP accumulation measured after 30 mins. Format: functional, cell-based.
Details: not given
As a reminder, the EC50 is the midpoint of the concentration-response curve. Consider `C[C@@H](O[C@H]1CC[C@@]2(CC1)CC(F)(F)CCO2)c1nc(-c2cc(F)c(CS(C)(=O)=O)c(F)c2)no1`, for which the concentration giving a half-maximal response (EC50) was found to be 0.027 µM.
Still for that read-out and setting: under `C[C@@H](O[C@H]1CC[C@]2(CCC(F)(F)CO2)CC1)c1nc(-c2cc(F)c(CS(C)(=O)=O)c(F)c2)no1` stands 0.006 µM.

System in a further series: not listed separately
The series is described as follows: MRT in Sprague-Dawley rat at 1 mg/kg, iv. Format: ADME, organism-based. To be noted: in vivo. The method, boiled down:
as §2
Usually MRT stands for a mean duration of stay, worked out from the concentration-time curve. As to `C[C@@H](O[C@H]1CC[C@]2(CCC(F)(F)CO2)CC1)c1nc(-c2cc(F)c(CS(C)(=O)=O)c(F)c2)no1`, the mean residence time (MRT) was 6.4 h.

For a further series, the system named is Rattus norvegicus. Nature of the series: Effect on plasma glucose level in Sprague-Dawley rat at 1 to 3 mg/kg, po measured after 16 hrs. Particulars: in vivo. Format: ADME, organism-based. The method, boiled down: (§3)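 Overnight-fasted 7-week-old Sprague-Dawley rats dosed by oral gavage; 16 h later glucose 1 g/kg given intraperitoneally. Tail-vein blood drawn before and at 10, 30, 60 min after loading; glucose followed up to 2 h. Plasma glucose by automatic analyzer, insulin by rat insulin ELISA; glucose AUC calculated.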
For `C[C@@H](O[C@H]1CC[C@]2(CCC(F)(F)CO2)CC1)c1nc(-c2cc(F)c(CS(C)(=O)=O)c(F)c2)no1`, the Activity result is on record as “Non-Toxic”.

A further series relates to Rattus norvegicus. The series is described as follows: Effect on plasma insulin level in Sprague-Dawley rat at 1 to 3 mg/kg, po measured after 16 hrs by ELISA. Format: ADME, organism-based. Particulars: in vivo. The method, boiled down: as §3
A general note: ELISA stands for enzyme-linked immunosorbent assay.
In the case of `C[C@@H](O[C@H]1CC[C@]2(CCC(F)(F)CO2)CC1)c1nc(-c2cc(F)c(CS(C)(=O)=O)c(F)c2)no1`, the Activity entry is recorded as “Non-Toxic”.

The target of the next series is T3, Cytochrome P450 1A2 (Homo sapiens, UniProt P05177).
T3 sequence (P05177 whole entry): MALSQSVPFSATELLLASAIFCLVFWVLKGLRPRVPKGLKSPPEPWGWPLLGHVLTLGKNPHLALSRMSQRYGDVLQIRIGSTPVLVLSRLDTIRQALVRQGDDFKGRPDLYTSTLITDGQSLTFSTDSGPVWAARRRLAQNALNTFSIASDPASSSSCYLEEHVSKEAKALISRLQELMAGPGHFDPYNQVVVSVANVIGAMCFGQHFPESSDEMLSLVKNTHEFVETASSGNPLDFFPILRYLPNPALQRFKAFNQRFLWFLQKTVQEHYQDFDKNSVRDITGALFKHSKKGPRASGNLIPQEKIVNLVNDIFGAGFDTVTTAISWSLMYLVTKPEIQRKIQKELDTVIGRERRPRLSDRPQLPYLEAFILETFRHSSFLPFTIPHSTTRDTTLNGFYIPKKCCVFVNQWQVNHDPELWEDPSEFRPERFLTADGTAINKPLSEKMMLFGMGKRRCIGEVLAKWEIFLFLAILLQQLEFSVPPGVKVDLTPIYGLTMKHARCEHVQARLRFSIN
The series is described as follows: Inhibition of CYP1A2 (unknown origin). Format: ADME.
Details: not given
The IC50 is the concentration that gives 50% inhibition. `C[C@@H](O[C@H]1CC[C@]2(CCC(F)(F)CO2)CC1)c1nc(-c2cc(F)c(CS(C)(=O)=O)c(F)c2)no1` had an IC50 of more than 50 µM.

The test system of another series is Rattus norvegicus. Nature of the series: Hypoglycemic activity in Sprague-Dawley rat assessed as reduction in plasma glucose level at 1 to 3 mg/kg, po treated for 16 hrs prior to glucose stimulation and measured up to 2 hrs by IPGTT. The class given is functional, organism-based.
Details: not given
The method, boiled down:
as §3
In the case of `C[C@@H](O[C@H]1CC[C@]2(CCC(F)(F)CO2)CC1)c1nc(-c2cc(F)c(CS(C)(=O)=O)c(F)c2)no1`, the result was Active.

The test system of a further series is Rattus norvegicus. Nature of the series: Hypoglycemic activity in Sprague-Dawley rat assessed as reduction in plasma insulin level at 1 to 3 mg/kg, po treated for 16 hrs prior to glucose stimulation and measured up to 1 hr by ELISA. Format: functional, organism-based.
Details: not given
The method, boiled down:
as §3
As for `C[C@@H](O[C@H]1CC[C@]2(CCC(F)(F)CO2)CC1)c1nc(-c2cc(F)c(CS(C)(=O)=O)c(F)c2)no1`, the result was Active.

In another series the test system is Rattus norvegicus. Nature of the series: Hypoglycemic activity in Sprague-Dawley rat assessed as reduction in plasma glucose AUC at 3 mg/kg, po treated for 16 hrs prior to glucose stimulation and measured up to 2 hrs by IPGTT relative to control. The class given is functional. More on the design: scale not given: the % may be the effect or the level left.
Details: not given
The method, boiled down: as §3
As to `C[C@@H](O[C@H]1CC[C@]2(CCC(F)(F)CO2)CC1)c1nc(-c2cc(F)c(CS(C)(=O)=O)c(F)c2)no1`, the Activity is reported as 12%.

For the next series, the target named is Cytochrome P450 2D6 (Homo sapiens, UniProt P10635). The series is described as follows: Inhibition of CYP2D6 (unknown origin). The class given is ADME.
Chain of Cytochrome P450 2D6 (P10635 whole entry): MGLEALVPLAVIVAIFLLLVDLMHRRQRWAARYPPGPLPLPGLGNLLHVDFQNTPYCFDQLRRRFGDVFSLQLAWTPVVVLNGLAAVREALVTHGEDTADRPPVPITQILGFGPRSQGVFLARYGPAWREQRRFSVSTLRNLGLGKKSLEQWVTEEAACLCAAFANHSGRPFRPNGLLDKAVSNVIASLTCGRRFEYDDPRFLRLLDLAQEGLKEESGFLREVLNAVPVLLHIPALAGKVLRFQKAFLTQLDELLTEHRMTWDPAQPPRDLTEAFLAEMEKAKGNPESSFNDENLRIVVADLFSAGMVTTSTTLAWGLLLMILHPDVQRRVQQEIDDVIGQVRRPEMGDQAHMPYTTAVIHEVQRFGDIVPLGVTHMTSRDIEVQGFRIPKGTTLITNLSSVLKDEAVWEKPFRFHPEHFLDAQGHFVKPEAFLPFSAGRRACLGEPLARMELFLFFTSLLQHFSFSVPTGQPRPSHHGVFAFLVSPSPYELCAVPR
Details: not given
`C[C@@H](O[C@H]1CC[C@]2(CCC(F)(F)CO2)CC1)c1nc(-c2cc(F)c(CS(C)(=O)=O)c(F)c2)no1` had an IC50 of more than 50 µM.

A further series has as its target Cytochrome P450 2C9 (Homo sapiens, UniProt P11712). The series is described as follows: Inhibition of CYP2C9 (unknown origin). The class given is ADME.
Details: not given
For the compound `C[C@@H](O[C@H]1CC[C@]2(CCC(F)(F)CO2)CC1)c1nc(-c2cc(F)c(CS(C)(=O)=O)c(F)c2)no1`, the IC50 is more than 50 µM.

The next series addresses Cytochrome P450 2C19 (Homo sapiens, UniProt P33261). Nature of the series: Inhibition of CYP2C19 (unknown origin). Format: ADME.
Details: not given
In the case of `C[C@@H](O[C@H]1CC[C@]2(CCC(F)(F)CO2)CC1)c1nc(-c2cc(F)c(CS(C)(=O)=O)c(F)c2)no1`, the IC50 was more than 50 µM.

The target in another series is Cytochrome P450 3A4 (Homo sapiens, UniProt P08684). The series is described as follows: Inhibition of CYP3A4 (unknown origin).
Chain of Cytochrome P450 3A4 (P08684 whole entry): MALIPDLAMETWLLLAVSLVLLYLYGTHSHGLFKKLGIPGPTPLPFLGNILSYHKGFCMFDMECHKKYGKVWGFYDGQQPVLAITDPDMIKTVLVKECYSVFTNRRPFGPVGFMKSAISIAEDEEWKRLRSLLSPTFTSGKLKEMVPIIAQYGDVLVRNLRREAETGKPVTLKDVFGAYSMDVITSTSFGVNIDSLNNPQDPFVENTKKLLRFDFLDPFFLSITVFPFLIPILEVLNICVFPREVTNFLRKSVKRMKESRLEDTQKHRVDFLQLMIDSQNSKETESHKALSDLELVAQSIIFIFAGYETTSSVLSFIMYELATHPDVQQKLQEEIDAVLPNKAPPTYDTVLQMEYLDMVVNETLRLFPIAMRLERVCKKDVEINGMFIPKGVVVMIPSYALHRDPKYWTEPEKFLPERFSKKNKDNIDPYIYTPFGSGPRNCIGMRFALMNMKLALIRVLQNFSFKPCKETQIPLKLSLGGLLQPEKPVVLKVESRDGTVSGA
Details: not given
The class given is ADME.
Regarding `C[C@@H](O[C@H]1CC[C@]2(CCC(F)(F)CO2)CC1)c1nc(-c2cc(F)c(CS(C)(=O)=O)c(F)c2)no1`, the IC50 is more than 50 µM.

For another series, the target named is T4, Cytochrome P450 2C8 (Homo sapiens, UniProt P10632).
T4 sequence (P10632 whole entry): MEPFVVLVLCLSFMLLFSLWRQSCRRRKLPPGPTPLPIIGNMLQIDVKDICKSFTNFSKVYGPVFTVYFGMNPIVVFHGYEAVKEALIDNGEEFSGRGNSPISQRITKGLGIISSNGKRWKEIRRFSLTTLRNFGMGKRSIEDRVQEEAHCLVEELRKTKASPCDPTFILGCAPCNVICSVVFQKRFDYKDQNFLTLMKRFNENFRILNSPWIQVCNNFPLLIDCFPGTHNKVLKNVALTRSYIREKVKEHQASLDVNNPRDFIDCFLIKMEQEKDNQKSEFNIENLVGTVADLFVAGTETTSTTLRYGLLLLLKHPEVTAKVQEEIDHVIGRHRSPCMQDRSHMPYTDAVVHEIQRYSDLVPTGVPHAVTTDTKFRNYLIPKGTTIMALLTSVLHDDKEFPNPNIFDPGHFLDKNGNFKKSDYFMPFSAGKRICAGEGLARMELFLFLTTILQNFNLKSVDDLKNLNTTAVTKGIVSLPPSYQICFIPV
Nature of the series: Inhibition of CYP2C8 (unknown origin). The class given is ADME.
Details: not given
Take `C[C@@H](O[C@H]1CC[C@]2(CCC(F)(F)CO2)CC1)c1nc(-c2cc(F)c(CS(C)(=O)=O)c(F)c2)no1`: the IC50 is more than 50 µM.

System in another series: not listed separately
The series is described as follows: Terminal half life in Sprague-Dawley rat at 1 mg/kg, iv. Format: ADME, organism-based. To be noted: in vivo, read-out: beta t1/2 (converted). Summed up:
as §2
In the case of `C[C@@H](O[C@H]1CC[C@]2(CCC(F)(F)CO2)CC1)c1nc(-c2cc(F)c(CS(C)(=O)=O)c(F)c2)no1`, the half-life was 5.1 h.

The next series has as its system Rattus norvegicus. Nature of the series: Hypoglycemic activity in Sprague-Dawley rat assessed as reduction in plasma glucose AUC at 1 mg/kg, po treated for 16 hrs prior to glucose stimulation and measured up to 2 hrs by IPGTT relative to control. Format: functional. On the set-up: scale not given: the % may be the effect or the level left.
Details: not given
The method, boiled down: as §3
`C[C@@H](O[C@H]1CC[C@]2(CCC(F)(F)CO2)CC1)c1nc(-c2cc(F)c(CS(C)(=O)=O)c(F)c2)no1`: the Activity is listed as 10%.
